Experimental data from ChEMBL document CHEMBL1165943, “Design and synthesis of new anticancer pyrimidines with multiple-kinase inhibitory effect” (Bioorg Med Chem, 2010).

Tests used:
Assay type in all cases: functional
K562 = assay: Cytotoxicity against human K562 cells assessed as cell growth at 10 uM; conditions: Homo sapiens, K562; read-out: Activity
How it was run: (§1)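 Single-dose screen at 10 μM across the 60-cell-line panel. Cells grown in RPMI 1640 with 5% FBS and 2 mM L-glutamine, seeded at 5,000–40,000 cells/well according to doubling time, and treated 24 h later. Exposure lasted 48 h at 37 °C, 5% CO₂. Adherent cells were fixed with cold TCA, suspension cells were fixed settled, and both were stained with SRB and read at 515 nm. Growth % was recorded, with inhibition % = 100 − growth %.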

MOLT-4 = assay: Cytotoxicity against human MOLT4 cells assessed as cell growth at 10 uM; conditions: Homo sapiens, MOLT-4; read-out: Activity; how it was run: as §1
SR = assay: Cytotoxicity against human SR cells assessed as cell growth at 10 uM; conditions: Homo sapiens, SR; read-out: Activity; how it was run: as §1
EKVX = assay: Cytotoxicity against human EKVX cells assessed as cell growth at 10 uM; conditions: Homo sapiens, EKVX; read-out: Activity
How it was run: (§2)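 Single-concentration screen at 10 μM across the 60-cell-line panel (nine tissue types); growth percentage recorded per cell line, with inhibition taken as 100 minus growth percentage.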

NCI-H226 = assay: Cytotoxicity against human NCI-H226 cells assessed as cell growth at 10 uM; conditions: Homo sapiens, NCI-H226; read-out: Activity; how it was run: as §1
NCI-H23 = assay: Cytotoxicity against human NCI-H23 cells assessed as cell growth at 10 uM; conditions: Homo sapiens, NCI-H23; read-out: Activity; how it was run: as §1
NCI-H322M = assay: Cytotoxicity against human NCI-H322M cells assessed as cell growth at 10 uM; conditions: Homo sapiens, NCI-H322M; read-out: Activity; how it was run: as §1
NCI-H522 = assay: Cytotoxicity against human NCI-H522 cells assessed as cell growth at 10 uM; conditions: Homo sapiens, NCI-H522; read-out: Activity; how it was run: as §1
HCC 2998 = assay: Cytotoxicity against human HCC2998 cells assessed as cell growth at 10 uM; conditions: Homo sapiens, HCC 2998; read-out: Activity; how it was run: as §2
HCT-116 = assay: Cytotoxicity against human HCT116 cells assessed as cell growth at 10 uM; conditions: Homo sapiens, HCT-116; read-out: Activity; how it was run: as §2
HCT-15 = assay: Cytotoxicity against human HCT15 cells assessed as cell growth at 10 uM; conditions: Homo sapiens, HCT-15; read-out: Activity; how it was run: as §2
KM12 = assay: Cytotoxicity against human KM12 cells assessed as cell growth at 10 uM; conditions: Homo sapiens, KM12; read-out: Activity; how it was run: as §1
SW-620 = assay: Cytotoxicity against human SW620 cells assessed as cell growth at 10 uM; conditions: Homo sapiens, SW-620; read-out: Activity; how it was run: as §1
SF-295 = assay: Cytotoxicity against human SF295 cells assessed as cell growth at 10 uM; conditions: Homo sapiens, SF-295; read-out: Activity; how it was run: as §1
SF-539 = assay: Cytotoxicity against human SF539 cells assessed as cell growth at 10 uM; conditions: Homo sapiens, SF-539; read-out: Activity; how it was run: as §1
SNB-75 = assay: Cytotoxicity against human SNB75 cells assessed as cell growth at 10 uM; conditions: Homo sapiens, SNB-75; read-out: Activity; how it was run: as §1
Malme-3M = assay: Cytotoxicity against human MALME-3M cells assessed as cell growth at 10 uM; conditions: Homo sapiens, Malme-3M; read-out: Activity; how it was run: as §1
M14 = assay: Cytotoxicity against human M14 cells assessed as cell growth at 10 uM; conditions: Homo sapiens, M14; read-out: Activity; how it was run: as §1
SK-MEL-2 = assay: Cytotoxicity against human SK-MEL-2 cells assessed as cell growth at 10 uM; conditions: Homo sapiens, SK-MEL-2; read-out: Activity; how it was run: as §1
SK-MEL-28 = assay: Cytotoxicity against human SK-MEL-28 cells assessed as cell growth at 10 uM; conditions: Homo sapiens, SK-MEL-28; read-out: Activity; how it was run: as §1
SK-MEL-5 = assay: Cytotoxicity against human SK-MEL-5 cells assessed as cell growth at 10 uM; conditions: Homo sapiens, SK-MEL-5; read-out: Activity; how it was run: as §1
IGROV-1 = assay: Cytotoxicity against human IGROV1 cells assessed as cell growth at 10 uM; conditions: Homo sapiens, IGROV-1; read-out: Activity; how it was run: as §1
OVCAR-3 = assay: Cytotoxicity against human OVCAR-3 cells assessed as cell growth at 10 uM; conditions: Homo sapiens, OVCAR-3; read-out: Activity; how it was run: as §1
OVCAR-5 = assay: Cytotoxicity against human OVCAR5 cells assessed as cell growth at 10 uM; conditions: Homo sapiens, OVCAR-5; read-out: Activity; how it was run: as §1
NCI/ADR-RES = assay: Cytotoxicity against human NCI/ADR-RES cells assessed as cell growth at 10 uM; conditions: Homo sapiens, NCI/ADR-RES; read-out: Activity; how it was run: as §1
SK-OV-3 = assay: Cytotoxicity against human SKOV3 cells assessed as cell growth at 10 uM; conditions: Homo sapiens, SK-OV-3; read-out: Activity; how it was run: as §1
786-0 = assay: Cytotoxicity against human 786-0 cells assessed as cell growth at 10 uM; conditions: Homo sapiens, 786-0; read-out: Activity; how it was run: as §2
A498 = assay: Cytotoxicity against human A498 cells assessed as cell growth at 10 uM; conditions: Homo sapiens, A498; read-out: Activity; how it was run: as §2
ACHN = assay: Cytotoxicity against human ACHN cells assessed as cell growth at 10 uM; conditions: Homo sapiens, ACHN; read-out: Activity; how it was run: as §2
CAKI-1 = assay: Cytotoxicity against human Caki1 cells assessed as cell growth at 10 uM; conditions: Homo sapiens, CAKI-1; read-out: Activity; how it was run: as §2
TK-10 = assay: Cytotoxicity against human TK10 cells assessed as cell growth at 10 uM; conditions: Homo sapiens, TK-10; read-out: Activity; how it was run: as §1
UO-31 = assay: Cytotoxicity against human UO31 cells assessed as cell growth at 10 uM; conditions: Homo sapiens, UO-31; read-out: Activity; how it was run: as §1
PC-3 = assay: Cytotoxicity against human PC3 cells assessed as cell growth at 10 uM; conditions: Homo sapiens, PC-3; read-out: Activity; how it was run: as §1
DU-145 = assay: Cytotoxicity against human DU145 cells assessed as cell growth at 10 uM; conditions: Homo sapiens, DU-145; read-out: Activity; how it was run: as §2
MCF7 = assay: Cytotoxicity against human MCF7 cells assessed as cell growth at 10 uM; conditions: Homo sapiens, MCF7; read-out: Activity; how it was run: as §1
MDA-MB-231 = assay: Cytotoxicity against human MDA-MB-231 cells assessed as cell growth at 10 uM; conditions: Homo sapiens, MDA-MB-231; read-out: Activity; how it was run: as §1
BT-549 = assay: Cytotoxicity against human BT549 cells assessed as cell growth at 10 uM; conditions: Homo sapiens, BT-549; read-out: Activity; how it was run: as §2
T47D = assay: Cytotoxicity against human T47D cells assessed as cell growth at 10 uM; conditions: Homo sapiens, T47D; read-out: Activity; how it was run: as §1
MDA-MB-468 = assay: Cytotoxicity against human MDA-MB-468 cells assessed as cell growth at 10 uM; conditions: Homo sapiens, MDA-MB-468; read-out: Activity; how it was run: as §1

With `Cc1ccc(Nc2nc(C)cc(-c3cccnc3)n2)c(C)c1` the growth at 10 µM (K562) was 85.8%, the growth at 10 µM (MOLT-4) was 91.4% and the growth at 10 µM (SR) was 94.4%. The growth at 10 µM (EKVX) was 96.1%, the growth at 10 µM (NCI-H226) was 94.8% and the growth at 10 µM (NCI-H23) was 90.9%. The growth at 10 µM (NCI-H322M) was 100%, the growth at 10 µM (NCI-H522) was 90.6% and the growth at 10 µM (HCC 2998) was 101%. It also gave a growth at 10 µM (HCT-116) of 95.2%, a growth at 10 µM (HCT-15) of 99.7% and a growth at 10 µM (KM12) of 98.7%. The growth at 10 µM (SW-620) was 97.5%, the growth at 10 µM (SF-295) was 98.3% and the growth at 10 µM (SF-539) was 89.7%. It also gave a growth at 10 µM (SNB-75) of 85.3%, a growth at 10 µM (Malme-3M) of 107% and a growth at 10 µM (M14) of 114%. The growth at 10 µM (SK-MEL-2) was 107%, the growth at 10 µM (SK-MEL-28) was 108% and the growth at 10 µM (SK-MEL-5) was 89.8%. The growth at 10 µM (IGROV-1) was 90.4%, the growth at 10 µM (OVCAR-3) was 105% and the growth at 10 µM (OVCAR-5) was 106%. For the same molecule, the growth at 10 µM (NCI/ADR-RES) was 85%, the growth at 10 µM (SK-OV-3) was 104% and the growth at 10 µM (786-0) was 93.2%. The growth at 10 µM (A498) was 96.1%, the growth at 10 µM (ACHN) was 108% and the growth at 10 µM (CAKI-1) was 88.8%. For the same molecule, the growth at 10 µM (TK-10) was 118%, the growth at 10 µM (UO-31) was 86.9% and the growth at 10 µM (PC-3) was 91.7%. It also gave a growth at 10 µM (DU-145) of 99.5%, a growth at 10 µM (MCF7) of 90% and a growth at 10 µM (MDA-MB-231) of 87.6%. It also gave a growth at 10 µM (BT-549) of 95.9%, a growth at 10 µM (T47D) of 87.1% and a growth at 10 µM (MDA-MB-468) of 72.8%.
